These results are taken from ChEMBL document CHEMBL4002591 (J Med Chem, 2017).

A word on the IC50: it is the point on the concentration scale where inhibition reaches its midpoint.

Calls of active or inactive are those of the source. The rule behind the calls is not given here. Some results are limits rather than exact numbers.

Test [1] has as its target T1, Protein mono-ADP-ribosyltransferase PARP12 (Homo sapiens, UniProt Q9H0J9).
T1 sequence (Q9H0J9 whole entry): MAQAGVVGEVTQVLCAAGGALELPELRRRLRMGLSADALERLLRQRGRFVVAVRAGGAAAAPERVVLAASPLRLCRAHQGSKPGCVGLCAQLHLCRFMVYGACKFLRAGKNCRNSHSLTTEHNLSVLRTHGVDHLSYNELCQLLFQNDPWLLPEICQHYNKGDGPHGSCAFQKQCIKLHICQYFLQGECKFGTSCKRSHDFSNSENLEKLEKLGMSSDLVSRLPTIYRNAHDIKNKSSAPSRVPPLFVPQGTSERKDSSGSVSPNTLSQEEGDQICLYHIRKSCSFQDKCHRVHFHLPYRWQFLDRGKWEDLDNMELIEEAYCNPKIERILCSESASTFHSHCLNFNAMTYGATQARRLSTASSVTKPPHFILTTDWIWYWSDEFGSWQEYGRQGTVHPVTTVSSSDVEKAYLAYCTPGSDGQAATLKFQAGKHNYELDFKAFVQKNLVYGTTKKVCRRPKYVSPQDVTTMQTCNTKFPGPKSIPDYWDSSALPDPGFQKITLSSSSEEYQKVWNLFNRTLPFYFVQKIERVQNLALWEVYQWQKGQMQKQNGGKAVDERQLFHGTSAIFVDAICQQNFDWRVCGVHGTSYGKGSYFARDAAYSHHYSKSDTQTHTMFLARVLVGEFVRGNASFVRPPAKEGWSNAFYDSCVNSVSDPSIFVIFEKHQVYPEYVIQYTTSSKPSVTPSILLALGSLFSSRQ
As to the kind of experiment: Inhibition of PARP12 (unknown origin).

The target of test [2] is Poly [ADP-ribose] polymerase 1 (Homo sapiens, UniProt P09874). As to the kind of experiment: Inhibition of full length recombinant human N-terminal GST-tagged PARP1 expressed in Baculovirus infected Sf9 cells using TACS-Sapphire as substrate measured after 1 hr by colorimetric assay. The settings on record: read-out: IC50.
Sequence of Poly [ADP-ribose] polymerase 1 (P09874 whole entry): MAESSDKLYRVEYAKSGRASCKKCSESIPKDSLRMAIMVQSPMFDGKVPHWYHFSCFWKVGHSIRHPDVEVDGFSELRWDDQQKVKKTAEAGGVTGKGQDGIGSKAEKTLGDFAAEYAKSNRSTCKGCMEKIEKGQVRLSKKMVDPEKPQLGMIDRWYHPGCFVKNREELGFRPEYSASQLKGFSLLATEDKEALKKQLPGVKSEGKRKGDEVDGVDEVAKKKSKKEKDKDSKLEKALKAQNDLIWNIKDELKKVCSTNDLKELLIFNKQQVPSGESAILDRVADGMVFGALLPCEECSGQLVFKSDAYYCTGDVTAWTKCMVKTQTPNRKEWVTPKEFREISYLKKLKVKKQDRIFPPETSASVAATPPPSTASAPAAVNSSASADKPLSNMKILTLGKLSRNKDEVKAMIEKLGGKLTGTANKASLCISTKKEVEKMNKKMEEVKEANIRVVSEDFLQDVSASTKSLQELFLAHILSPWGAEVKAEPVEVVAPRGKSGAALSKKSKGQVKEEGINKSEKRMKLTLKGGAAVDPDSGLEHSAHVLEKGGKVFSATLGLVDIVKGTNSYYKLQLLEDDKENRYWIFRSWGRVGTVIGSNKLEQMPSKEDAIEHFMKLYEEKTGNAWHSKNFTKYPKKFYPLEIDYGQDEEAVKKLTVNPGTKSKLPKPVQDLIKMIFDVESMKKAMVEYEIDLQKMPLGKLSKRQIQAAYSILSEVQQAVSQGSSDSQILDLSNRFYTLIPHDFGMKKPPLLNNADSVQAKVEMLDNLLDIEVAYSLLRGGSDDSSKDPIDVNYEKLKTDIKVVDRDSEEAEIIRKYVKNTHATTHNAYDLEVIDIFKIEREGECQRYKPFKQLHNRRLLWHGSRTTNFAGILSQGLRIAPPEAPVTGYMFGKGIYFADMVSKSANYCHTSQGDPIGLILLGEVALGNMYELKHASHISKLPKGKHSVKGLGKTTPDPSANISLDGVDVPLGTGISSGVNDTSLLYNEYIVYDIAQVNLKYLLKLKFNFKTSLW
The target in test [3] is Protein mono-ADP-ribosyltransferase PARP4 (Homo sapiens, UniProt Q9UKK3). The test is described as follows: Inhibition of PARP4 (unknown origin).
Sequence of Protein mono-ADP-ribosyltransferase PARP4 (Q9UKK3 whole entry): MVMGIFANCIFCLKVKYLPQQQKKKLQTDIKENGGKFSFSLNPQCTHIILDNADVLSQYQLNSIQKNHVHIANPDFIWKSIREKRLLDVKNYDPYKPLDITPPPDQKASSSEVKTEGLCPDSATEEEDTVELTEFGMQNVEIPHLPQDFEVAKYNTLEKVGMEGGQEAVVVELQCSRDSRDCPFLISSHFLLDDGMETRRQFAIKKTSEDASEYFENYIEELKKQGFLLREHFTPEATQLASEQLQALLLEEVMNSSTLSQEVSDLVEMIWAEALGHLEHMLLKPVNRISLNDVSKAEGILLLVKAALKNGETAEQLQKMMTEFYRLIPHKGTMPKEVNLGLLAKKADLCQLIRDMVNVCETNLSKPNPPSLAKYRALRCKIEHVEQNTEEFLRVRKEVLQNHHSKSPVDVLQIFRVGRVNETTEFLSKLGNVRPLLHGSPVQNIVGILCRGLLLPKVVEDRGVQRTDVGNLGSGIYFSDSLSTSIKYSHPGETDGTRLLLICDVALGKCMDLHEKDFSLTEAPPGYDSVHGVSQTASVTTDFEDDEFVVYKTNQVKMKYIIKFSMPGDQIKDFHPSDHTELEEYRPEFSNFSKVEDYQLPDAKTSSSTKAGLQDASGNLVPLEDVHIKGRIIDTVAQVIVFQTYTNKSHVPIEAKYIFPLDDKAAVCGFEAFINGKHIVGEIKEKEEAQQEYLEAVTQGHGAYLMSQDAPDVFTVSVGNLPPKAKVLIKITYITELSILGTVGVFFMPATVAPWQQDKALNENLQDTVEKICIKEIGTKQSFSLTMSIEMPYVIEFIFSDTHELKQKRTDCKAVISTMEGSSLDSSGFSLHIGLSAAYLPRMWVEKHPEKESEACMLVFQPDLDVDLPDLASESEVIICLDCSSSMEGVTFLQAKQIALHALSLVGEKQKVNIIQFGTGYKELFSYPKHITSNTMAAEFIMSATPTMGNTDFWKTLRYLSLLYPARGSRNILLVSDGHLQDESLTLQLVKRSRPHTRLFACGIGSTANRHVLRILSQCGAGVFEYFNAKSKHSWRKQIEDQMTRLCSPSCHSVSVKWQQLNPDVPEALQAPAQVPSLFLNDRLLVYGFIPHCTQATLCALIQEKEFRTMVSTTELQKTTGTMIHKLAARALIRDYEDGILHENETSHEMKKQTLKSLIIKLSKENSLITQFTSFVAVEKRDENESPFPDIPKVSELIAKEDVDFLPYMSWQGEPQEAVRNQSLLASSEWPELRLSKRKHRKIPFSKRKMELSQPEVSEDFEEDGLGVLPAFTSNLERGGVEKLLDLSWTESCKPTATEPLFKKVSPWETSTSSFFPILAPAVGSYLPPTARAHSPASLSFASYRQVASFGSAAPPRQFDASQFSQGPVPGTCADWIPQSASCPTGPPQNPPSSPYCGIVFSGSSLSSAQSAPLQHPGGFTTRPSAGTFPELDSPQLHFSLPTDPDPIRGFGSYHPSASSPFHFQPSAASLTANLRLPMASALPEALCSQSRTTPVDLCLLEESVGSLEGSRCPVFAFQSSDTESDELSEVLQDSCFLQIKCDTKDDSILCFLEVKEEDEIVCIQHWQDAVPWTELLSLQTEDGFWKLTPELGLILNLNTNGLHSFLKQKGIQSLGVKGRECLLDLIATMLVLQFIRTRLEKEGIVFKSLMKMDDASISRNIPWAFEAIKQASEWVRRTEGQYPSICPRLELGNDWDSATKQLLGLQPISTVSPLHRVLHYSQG
For test [4], the target named is T2, Protein mono-ADP-ribosyltransferase PARP10 (Homo sapiens, UniProt Q53GL7).
T2 sequence (Q53GL7 whole entry): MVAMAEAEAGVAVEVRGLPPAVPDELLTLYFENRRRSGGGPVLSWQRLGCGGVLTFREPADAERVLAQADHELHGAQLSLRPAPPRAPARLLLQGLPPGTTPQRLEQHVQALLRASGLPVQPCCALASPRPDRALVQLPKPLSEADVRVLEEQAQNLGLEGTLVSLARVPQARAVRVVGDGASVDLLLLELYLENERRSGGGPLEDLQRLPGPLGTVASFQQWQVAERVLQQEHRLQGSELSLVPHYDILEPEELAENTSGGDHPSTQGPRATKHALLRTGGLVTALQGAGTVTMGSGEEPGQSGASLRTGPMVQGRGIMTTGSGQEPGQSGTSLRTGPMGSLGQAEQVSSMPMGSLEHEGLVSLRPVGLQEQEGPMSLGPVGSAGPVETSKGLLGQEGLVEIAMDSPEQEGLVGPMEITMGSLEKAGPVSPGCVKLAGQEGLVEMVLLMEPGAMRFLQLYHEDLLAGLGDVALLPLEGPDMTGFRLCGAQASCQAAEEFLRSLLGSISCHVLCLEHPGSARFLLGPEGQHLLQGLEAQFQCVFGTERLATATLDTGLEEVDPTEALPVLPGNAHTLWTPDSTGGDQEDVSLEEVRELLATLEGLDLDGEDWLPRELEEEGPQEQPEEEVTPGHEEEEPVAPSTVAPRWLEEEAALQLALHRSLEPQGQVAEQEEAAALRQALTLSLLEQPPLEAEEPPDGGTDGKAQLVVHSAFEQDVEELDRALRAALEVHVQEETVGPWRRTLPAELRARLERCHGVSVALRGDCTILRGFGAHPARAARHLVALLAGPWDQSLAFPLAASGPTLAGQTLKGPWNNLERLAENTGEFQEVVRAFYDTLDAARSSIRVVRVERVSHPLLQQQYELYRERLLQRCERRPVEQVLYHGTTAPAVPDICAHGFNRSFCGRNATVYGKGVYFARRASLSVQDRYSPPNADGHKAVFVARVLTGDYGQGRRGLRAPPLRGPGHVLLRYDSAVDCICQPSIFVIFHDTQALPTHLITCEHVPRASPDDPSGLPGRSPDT
The test is described as follows: Inhibition of PARP10 (unknown origin).

Test [5] deals with T3, Protein mono-ADP-ribosyltransferase PARP15 (Homo sapiens, UniProt Q460N3).
T3 sequence (Q460N3 whole entry): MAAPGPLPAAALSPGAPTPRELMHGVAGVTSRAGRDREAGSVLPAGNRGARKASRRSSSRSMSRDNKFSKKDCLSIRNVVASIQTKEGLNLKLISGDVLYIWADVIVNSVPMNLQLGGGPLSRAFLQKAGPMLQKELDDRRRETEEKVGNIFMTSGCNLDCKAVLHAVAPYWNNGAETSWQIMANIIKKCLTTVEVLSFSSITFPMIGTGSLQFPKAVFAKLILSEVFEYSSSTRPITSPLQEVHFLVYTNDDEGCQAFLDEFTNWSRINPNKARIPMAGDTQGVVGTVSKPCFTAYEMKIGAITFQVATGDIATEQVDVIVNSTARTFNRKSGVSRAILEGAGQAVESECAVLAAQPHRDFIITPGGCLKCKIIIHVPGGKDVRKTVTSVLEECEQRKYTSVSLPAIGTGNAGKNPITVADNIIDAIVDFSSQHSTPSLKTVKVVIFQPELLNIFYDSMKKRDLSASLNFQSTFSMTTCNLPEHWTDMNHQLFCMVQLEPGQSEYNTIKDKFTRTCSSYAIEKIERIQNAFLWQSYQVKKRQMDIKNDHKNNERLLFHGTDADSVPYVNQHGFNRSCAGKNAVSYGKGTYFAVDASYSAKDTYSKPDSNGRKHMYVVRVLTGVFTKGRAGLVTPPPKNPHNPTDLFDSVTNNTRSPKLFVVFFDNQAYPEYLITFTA
As to the kind of experiment: Inhibition of PARP15 (unknown origin).

The test system of another test is DLD-1. The test is described as follows: Anti-proliferative activity against human DLD1 cells assessed as inhibition of colony formation at 1 uM measured after 18 days under normal serum condition by trypan blue staining based light microscopic analysis. Type of test: functional, cell-based. In outline:
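DLD-1 colony-forming assay under normal serum: 1000 cells/well, with 1.0 µM or 100 nM compound, or a 1% DMSO (v/v) vehicle control. Colonies were counted, n = 3.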

The species entered for a further test is Mus musculus. The test is described as follows: Inhibition of TNKS in mouse 3T3L1 cells assessed as upregulation of GLUT4 by measuring increase in insulin-stimulated glucose uptake at 100 nM using 2-deoxy-D-[2,6-3H]glucose as substrate pretreated for 1 hr followed by insulin stimulation for 30 mins and subsequent addition of substrate measured after 5 mins by scintillation counter. Format: cell-based. The arrangement: scale not given: the % may be the effect or the level left. In a few lines:
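3T3-L1 fibroblasts were grown in DMEM and differentiated to adipocytes with insulin, dexamethasone and isobutylmethylxanthine, then used 10-12 d later. Cells were serum-starved 2 h at 37°C and given compound for 1 h. After KRH washes (pH 7.4), cells were held 30 min with compound, with or without 100 nM insulin. 2-Deoxy-D-[2,6-³H]glucose was added for 5 min.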

Take `Cc1cccc2c(=O)[nH]c(CCC(=O)Nc3ccc(C(=O)Nc4cccc5cccnc45)cc3)nc12`: the IC50 is more than 100 µM in test [1]; 6.5 µM in test [2]; 65 µM in test [3]; more than 100 µM in test [4]; more than 100 µM in test [5]. The inhibition result in the test on DLD-1 was “Active”. The Activity in the test listed under Mus musculus was 20%.
Turning to `O=C(CCc1nc2ccccc2c(=O)[nH]1)Nc1ccc(C(=O)Nc2cccc3cccnc23)cc1`, the IC50 in test [1] is more than 100 µM; in test [2] it was 8.2 µM; in test [3], 69 µM; in test [4], more than 100 µM; in test [5], more than 100 µM. For the same molecule, in the test on DLD-1, the inhibition entry is “Active”. Further, in the test filed under Mus musculus, the Activity is 40%.
